Measurements: ChEMBL document CHEMBL1137670, “First occurrence of an IMP metallo-beta-lactamase in Aeromonas caviae: IMP-19 in an isolate from France” (2007)
Values after ≈ are worked out from the molar mass of the structure shown.

Legend:
Type in all cases: functional
Aeromonas caviae [1] = assay: Antimicrobial activity against Aeromonas caviae A324R expressing metallo-beta-lactamase IMP-19 by broth dilution method
In short: (§1)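 Beta-lactam MICs by standard broth dilution per CLSI criteria. Recombinant DH5alpha(pIP19) carries blaIMP-19 subcloned into pK18, selected on kanamycin 30 µg/ml plus ceftazidime 4 µg/ml. DH5alpha(pJDB2) carries the 35 kb native plasmid extracted by alkaline lysis.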

Escherichia coli [2] = assay: Antimicrobial activity against Escherichia coli DH5alpha by broth dilution method; in short: as §1
Escherichia coli [3] = assay: Antimicrobial activity against Escherichia coli DH5alpha expressing pIP19 containing Aeromonas caviae A324R metallo-beta-lactamase blaIMP-19 gene by broth dilution method; in short: as §1
Escherichia coli [4] = assay: Antimicrobial activity against Escherichia coli DH5alpha expressing pJDB2 containing Aeromonas caviae A324R metallo-beta-lactamase gene by broth dilution method; in short: as §1
Aeromonas caviae [5] = assay: Antimicrobial activity against Aeromonas caviae A324R by disk diffusion method
In short: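 Disk diffusion per CLSI criteria, read as inhibition zone diameter in mm.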

Row | Compound | MIC (Aeromonas caviae [1]) | MIC (Escherichia coli [2]) | MIC (Escherichia coli [3]) | MIC (Escherichia coli [4]) | diameter of the inhibition zone (DIZ) (Aeromonas caviae [5])
1 | CC(C)(O/N=C(\C(=O)N[C@@H]1C(=O)N2C(C(=O)[O-])=C(C[n+]3ccccc3)CS[C@H]12)c1csc(N)n1)C(=O)O [CEFTAZIDIME] | 1020 µg/mL (≈ 1870 µM) | 4 µg/mL (≈ 7.32 µM) | 512 µg/mL (≈ 937 µM) | 128 µg/mL (≈ 234 µM) | 
2 | C[C@]1(Cn2ccnn2)[C@H](C(=O)O)N2C(=O)C[C@H]2S1(=O)=O [TAZOBACTAM] | 1 µg/mL (≈ 3.33 µM) | ≤ 0.25 µg/mL | 0.5 µg/mL (≈ 1.67 µM) | 0.5 µg/mL (≈ 1.67 µM) | 
3 | C[C@@H](O)[C@H]1C(=O)N2C(C(=O)O)=C(SCCNC=N)C[C@H]12 [IMIPENEM ANHYDROUS] | 8 µg/mL (≈ 26.7 µM) |  | 0.25 µg/mL (≈ 0.835 µM) | 0.25 µg/mL (≈ 0.835 µM) | 27 mm
4 | C[C@@H](O)[C@H]1C(=O)N2C(C(=O)O)=C(S[C@@H]3CN[C@H](C(=O)N(C)C)C3)[C@H](C)[C@H]12 [MEROPENEM] | 1020 µg/mL (≈ 2670 µM) | ≤ 1 µg/mL | 512 µg/mL (≈ 1340 µM) | 256 µg/mL (≈ 668 µM) | 
5 | Cc1nnc(SCC2=C(C(=O)O)N3C(=O)[C@@H](NC(=O)Cn4cnnn4)[C@H]3SC2)s1 [CEFAZOLIN] | 1020 µg/mL (≈ 2250 µM) | ≤ 1 µg/mL | 256 µg/mL (≈ 563 µM) | 256 µg/mL (≈ 563 µM) | 
6 | CC1(C)S[C@@H]2[C@H](NC(=O)[C@H](C(=O)O)c3ccsc3)C(=O)N2[C@H]1C(=O)O [TICARCILLIN] | 2050 µg/mL (≈ 5330 µM) | 4 µg/mL (≈ 10.4 µM) | 1020 µg/mL (≈ 2660 µM) | 512 µg/mL (≈ 1330 µM) | 
7 | CO[C@@]1(NC(=O)Cc2cccs2)C(=O)N2C(C(=O)O)=C(COC(N)=O)CS[C@@H]21 [CEFOXITIN] | 512 µg/mL (≈ 1200 µM) | 2 µg/mL (≈ 4.68 µM) | 512 µg/mL (≈ 1200 µM) | 256 µg/mL (≈ 599 µM) | 
8 | CCN1CCN(C(=O)N[C@@H](C(=O)N[C@@H]2C(=O)N3[C@@H]2SC(C)(C)[C@@H]3C(=O)O)c2ccccc2)C(=O)C1=O [PIPERACILLIN] | 256 µg/mL (≈ 495 µM) | 1 µg/mL (≈ 1.93 µM) | 2 µg/mL (≈ 3.86 µM) | 8 µg/mL (≈ 15.5 µM) | 
9 | O=C(O)[C@H]1/C(=C/CO)O[C@@H]2CC(=O)N21 [CLAVULANIC ACID] | 16 µg/mL (≈ 80.3 µM) | 0.5 µg/mL (≈ 2.51 µM) | 8 µg/mL (≈ 40.2 µM) | 4 µg/mL (≈ 20.1 µM) | 
10 | C[C@H]1[C@H](NC(=O)/C(=N\OC(C)(C)C(=O)O)c2csc(N)n2)C(=O)N1S(=O)(=O)O [AZTREONAM] | 512 µg/mL (≈ 1180 µM) |  | 256 µg/mL (≈ 588 µM) | 256 µg/mL (≈ 588 µM) | 24 mm
